Results from ChEMBL document CHEMBL1139350, “Modulation of Wnt signaling through inhibition of secreted frizzled-related protein I (sFRP-1) with N-substituted piperidinyl diphenylsulfonyl sulfonamides” (J Med Chem, 2009).

Key:
Format in all cases: ADME, Microsome
[1] = Metabolic stability in rat liver microsomes assessed as half life
Procedure, shortened: (§1)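 Stability in human or rat liver microsomes with compound at 1 µM, from DMSO solution.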

[2] = Metabolic stability in human liver microsomes assessed as half life; procedure, shortened: as §1
[3] = Metabolic stability in human liver microsomes assessed as half life in presence of NADPH
Procedure, shortened: (§2)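 Advanced stability in human or rat liver microsomes run with NADPH, with and without UDPGA, on compound from 1 µM DMSO solution.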

[4] = Metabolic stability in rat liver microsomes assessed as half life in presence of NADPH; procedure, shortened: as §2

half-life [1]	half-life [2]	half-life [3]	half-life [4]	SMILES
> 1 min	> 1 min			CC(C)(C)OC(=O)N1CCC[C@H]1C(=O)N1CCC(NS(=O)(=O)c2cc(S(=O)(=O)c3ccccc3)ccc2C(F)(F)F)CC1
> 8 min	> 5 min			CC(C)(C)CCN1CCC[C@H]1C(=O)N1CCC(NS(=O)(=O)c2cc(S(=O)(=O)c3ccccc3)ccc2C(F)(F)F)CC1
> 3 min	> 1 min			CC(C)(C)CC(=O)N1CCC[C@H]1C(=O)N1CCC(NS(=O)(=O)c2cc(S(=O)(=O)c3ccccc3)ccc2C(F)(F)F)CC1
		> 60 min	> 60 min	O=S(=O)(NC1CCNCC1)c1cc(S(=O)(=O)c2ccccc2)ccc1C(F)(F)F
> 3 min	> 2 min			CC(C)(C)NC(=O)N1CCC[C@H]1C(=O)N1CCC(NS(=O)(=O)c2cc(S(=O)(=O)c3ccccc3)ccc2C(F)(F)F)CC1
